The term IC50 denotes the concentration that gives 50% inhibition. Broadly, the Ki is the equilibrium dissociation constant of an inhibitor or competing ligand from its target. In general, inhibition refers to the percentage by which the read-out fell short of the control.

The target in series [1] is T1, L-lactate dehydrogenase A chain (Homo sapiens, UniProt P00338). The series is described as follows: Inhibition of human liver purified lactate dehydrogenase-A using pyruvate as substrate assessed as NADH oxidation for 3 mins by fluorimetric method. A digest of the protocol:
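Purified human LDH-A was run in a fluorimetric assay. Values were obtained from triplicate points and given as mean ± standard deviation.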

The target of series [2] is T1, L-lactate dehydrogenase A chain. The series is described as follows: Inhibition of lactate dehydrogenase-A in human Raji cells assessed as reduction of intracellular lactate level after 3 hrs. Format: cell-based. The method, boiled down: (§1)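 Raji Burkitt's lymphoma cells (MYC-overexpressing) were used for lactic acid production and cell proliferation. All points were run in triplicate and reported as mean ± standard deviation.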

The test system of series [3] is Raji. The experiment in a line: Antiproliferative activity against human Raji cells after 24 hrs by Trypan blue exclusion method. Format: functional, cell-based. A digest of the protocol:
as §1

Series [4] has as its target T1, L-lactate dehydrogenase A chain. The series is described as follows: Inhibition of human liver purified lactate dehydrogenase-A using pyruvate as substrate assessed as disappearance of NADH fluorescence. The method, boiled down:
(§2)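 Purified human LDH-A enzymatic assays were run. Inhibition constants (Ki) were calculated separately versus pyruvate and versus NADH as the varied substrate.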

Series [5] shares this target. The series is described as follows: Inhibition of human liver purified lactate dehydrogenase-A using NADH as substrate assessed as disappearance of NADH fluorescence. A digest of the protocol:
as §2

The target is the same in series [6]. The experiment in a line: Inhibition of lactate dehydrogenase-A in human Raji cells assessed as reduction of intracellular lactate level at 40 uM after 3 hrs. The series is classed as cell-based.
The subject of series [7] is Raji. The experiment in a line: Antiproliferative activity against human Raji cells at 40 uM after 24 hrs by Trypan blue exclusion method. Format: functional.
Series [8] relates to Raji. The experiment in a line: Cell cycle arrest in human Raji cells assessed as accumulation at S phase at 40 uM after 18 hrs using propidium iodide staining by flow cytometry. The series is classed as functional, cell-based. The note with it: in the assay text read “accumulation at G2/M phase” for “accumulation at S phase”. A digest of the protocol:
(§3)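 Raji cells were exposed for 18 h, then stained with propidium iodide. Cell cycle phase distribution (S, G2/M fractions) was measured by flow cytometry and tested for statistical significance against untreated cells.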
A general note: In flow cytometry, cells or beads pass a laser one at a time.

Series [9] has as its system Raji. The experiment in a line: Cell cycle arrest in human Raji cells assessed as accumulation at G2/M phase at 40 uM after 18 hrs using propidium iodide staining by flow cytometry. The series is classed as functional, cell-based. The method, boiled down: as §3
Series [10] has as its target T1, L-lactate dehydrogenase A chain. The series is described as follows: Inhibition of lactate dehydrogenase-A in human Raji cells assessed as reduction of NAD+ regeneration at 40 uM. The series is classed as cell-based. The method, boiled down:
(§4)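 Intracellular NAD+ and NADH were measured in Raji cells after 18 h exposure to assess the redox balance. The shift was evaluated against untreated cells with statistical testing.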

For series [11], the system named is Raji. The experiment in a line: Induction of apoptosis in human Raji cells assessed as increase of BCL2 protein expression at 40 uM after 18 hrs by Western blotting. Format: functional, cell-based. A digest of the protocol: (§5)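 After 18 h exposure, Raji cell lysates were analysed by Western blot for the mitochondrial apoptosis regulators BAX and BCL2. The fold change was expressed versus untreated control.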
(In western blotting, separated proteins are transferred to a membrane and probed.)

The test system of series [12] is Raji. The series is described as follows: Induction of apoptosis in human Raji cells assessed as increase of BAX protein expression at 40 uM after 18 hrs by Western blotting relative to control. Format: functional. A digest of the protocol:
as §5

Series [13] has as its system Raji. The series is described as follows: Potentiation of cisplatin-induced cytotoxicity against human Raji cells assessed as combination index at 40 uM after 24 hrs by Trypan blue exclusion method relative to control. The series is classed as functional. A digest of the protocol:
(§6)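 Each chemotherapeutic agent was first titrated on Raji cells to its lowest dose giving a statistically significant viability effect at 24 h. That dose was then combined with a fixed concentration of the test agent, and a combination index was calculated, where 0.8–1.2 indicates additivity. Experiments were repeated twice.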

For series [14], the system named is Raji. The series is described as follows: Potentiation of daunomycin-induced cytotoxicity against human Raji cells assessed as combination index at 40 uM after 24 hrs by Trypan blue exclusion method relative to control. Format: functional. A digest of the protocol: as §6
The subject of series [15] is Raji. The experiment in a line: Potentiation of etoposide-induced cytotoxicity against human Raji cells assessed as combination index at 40 uM after 24 hrs by Trypan blue exclusion method relative to control. The series is classed as functional. A digest of the protocol:
as §6

Series [16] relates to Raji. The experiment in a line: Potentiation of sunitinib-induced cytotoxicity against human Raji cells assessed as combination index at 40 uM after 24 hrs by Trypan blue exclusion method relative to control. Format: functional. The method, boiled down: as §6
A short description of series [17]: Cytotoxicity against lymphocytes (unknown origin) assessed as cell viability at 200 uM after 24 hrs by Trypan blue exclusion method. The series is classed as cell-based. The conditions noted are these: lymphocyte. A digest of the protocol:
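Viability of normal lymphocytes after treatment was compared with Raji cultures across a concentration range up to 200. Significance was assessed by ANOVA.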

The target of series [18] is T1, L-lactate dehydrogenase A chain. The series is described as follows: Inhibition of lactate dehydrogenase-A in human Raji cells assessed as NAD level per 10^6 cells at 40 uM after 18 hrs (reference value: 365 pmol). The series is classed as cell-based. A digest of the protocol: as §4
Series [19] has the same target. The series is described as follows: Inhibition of lactate dehydrogenase-A in human Raji cells assessed as NADH level per 10^6 cells at 40 uM after 18 hrs (reference value: 24 pmol). Format: cell-based. A digest of the protocol: as §4

The structures appear in SMILES notation. The source made the active and inactive calls. The rule behind the calls is not given here.

Regarding `N#CCC(=O)N/N=C/c1ccc(-c2ccc(C(=O)O)cc2)o1`, the IC50 in series [1] is 37 µM; in [2], above 200 µM.
Take `N#CCC(=O)N/N=C/c1cccc(-c2ccc(C(=O)O)cc2)n1`: the concentration for half-maximal inhibition (IC50) in [1] was above 200 µM.
Consider `O=C(O)c1cccc(-c2ccc(/C=N/NC(=O)c3cccc(CO)c3)o2)c1`, for which the 50% inhibitory concentration (IC50) in series [1] is 46 µM; in [2], above 200 µM; in the series with Raji [3], above 200 µM.
In the case of `N#CCC(=O)N/N=C/c1ccc(-c2cccc(C(=O)O)c2)o1`, the IC50 came out at 48 µM in [1], 115 µM in series [2] and 64 µM with Raji [3].
For `COc1cc(C(=O)N/N=C/c2cc(-c3cccc(C(=O)O)c3)co2)cc(OC)c1OC` the same measures were 32 µM, 52 µM and 48 µM.
For `O=C(O)c1cccc(-c2ccc(/C=N/NC(=O)c3ccc4[nH]ccc4c3)o2)c1` the same measures were 38 µM, 100 µM and 115 µM.
Consider `COc1cc(C(=O)N/N=C/c2cccc(-c3cccc(C(=O)O)c3)n2)cc(OC)c1OC`, for which, in [1], the IC50 is above 200 µM.
Regarding `COC(=O)c1cccc(-c2ccc(/C=N/NC(=O)c3cccnc3)o2)c1`, the IC50 in [1] is above 200 µM.
In the case of `COc1cc(C(=O)N/N=C/c2c[nH]c(-c3cccc(C(=O)O)c3)c2)cc(OC)c1OC`, the IC50 in series [2] is above 200 µM; in the series on Raji [3] it was 80 µM.
On to `COc1cc(C(=O)N/N=C/c2ccc(-c3cccc(C(=O)O)c3)s2)cc(OC)c1OC`, for which the IC50 amounted to 41 µM in series [1], 105 µM in series [2] and 95 µM in the series on Raji [3].
On to `O=C(O)c1cccc(-c2ccc(/C=N/NC(=O)c3ccc4[nH]ncc4c3)o2)c1`, for which the IC50 in [1] is 41 µM; in [2], above 200 µM; with Raji [3], 45 µM.
For the molecule `COc1cc(C(=O)N/N=C/c2ccc(-c3cccc(C(=O)O)c3)o2)cc(OC)c1OC`, the IC50 in series [1] was determined as 37 µM; in series [2], 42 µM; in the series on Raji [3], 38 µM. Further, the inhibition constant (Ki) in series [4] worked out at 39 µM; in [5], 47 µM. In [6], the inhibition came out at 50%. The same molecule yielded an inhibition at 40 µM with Raji [7] of 50%. For the same molecule, the result in the series on Raji [8] and with Raji [9] was Active. In series [10], the inhibition entry is “Active”. The result with Raji [11] was inactive. In addition, in the series with Raji [12], the “fold change (FC)” value was found to be 6.7. In addition, the CI in the series on Raji [13] worked out at 1; in the series on Raji [14] it was 0.88; in the series with Raji [15], 0.86; with Raji [16], 1.08. For the same molecule, the Activity result in [17] was “Non-toxic”; in series [18], 351 pmol; in series [19], 26 pmol.
`COc1cc(C(=O)N/N=C/c2ccc(-c3ccc(C(=O)O)cc3)o2)cc(OC)c1OC`: the IC50 is 125 µM in series [1], 134 µM in series [2] and 100 µM in the series with Raji [3].
On to `O=C(O)c1cccc(-c2ccc(/C=N/NC(=O)c3cccnc3)o2)c1`, for which the IC50 was 43 µM in series [1], above 200 µM in [2] and above 200 µM in the series with Raji [3].

Values taken from ChEMBL document CHEMBL3608299, “Identification of N-acylhydrazone derivatives as novel lactate dehydrogenase A inhibitors” (Eur J Med Chem, 2015).
